Laboratory results from ChEMBL document CHEMBL6153064, “Structure-based discovery of novel diarylpyrimidines as potent and selective Non-Nucleoside reverse transcriptase inhibitors: From CH(CN)-Biphenyl-Diarylpyrimidines to CNNH2-Biphenyl-Diarylpyrimidines” (Eur J Med Chem, 2025).

Key:
[1] = system: Human immunodeficiency virus 1; assay: Antiviral activity against wild type HIV-1 IIIB infected in human MT4 cells […]; type: functional, organism-based; conditions: Human immunodeficiency virus 1, IIIB
[2] = Cytotoxicity against human MT4 cells by MTT assay; type: toxicity, cell-based
[3] = Selectivity index, ratio of CC50 for cytotoxicity against human MT4 cells to EC50 for antiviral activity against wild type HIV-1 IIIB infected in human MT4 cells; type: toxicity, cell-based; conditions: read-out: Ratio CC50/EC50
Outline: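 Selectivity index calculated as CC50/EC50 ratio, both values from MTT viability readout in MT-4 cells, antiviral arm using wild-type HIV-1 IIIB.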

[4] = system: Human immunodeficiency virus 1; assay: Antiviral activity against HIV-1 harboring Y181C mutant infected in human MT4 cells […]; type: functional, organism-based; conditions: Human immunodeficiency virus 1, MT4
[5] = system: Human immunodeficiency virus 1; assay: Antiviral activity against HIV-1 harboring L100I mutant infected in human MT4 cells […]; type: functional, organism-based; conditions: Human immunodeficiency virus 1, MT4
[6] = system: Human immunodeficiency virus 1; assay: Antiviral activity against HIV-1 harboring K103N mutant infected in human MT4 cells […]; type: functional, organism-based; conditions: Human immunodeficiency virus 1, MT4
[7] = system: Human immunodeficiency virus 1; assay: Antiviral activity against HIV-1 harboring E138K mutant infected in human MT4 cells […]; type: functional, organism-based; conditions: Human immunodeficiency virus 1, MT4
[8] = target: Human immunodeficiency virus type 1 reverse transcriptase (Human immunodeficiency virus 1, UniProt Q72547); assay: Inhibition of wild type HIV-1 Reverse transcriptase
[9] = system: Human immunodeficiency virus 1; assay: Antiviral activity against HIV-1 harboring Y188L mutant infected in human MT4 cells assessed as inhibition of virus-induced cytopathic effect by MTT assay; conditions: Human immunodeficiency virus 1, MT4

| Compound | EC50 [1] [µM] | CC50 [2] [µM] | selectivity ratio [3] | EC50 [4] [µM] | EC50 [5] [µM] | EC50 [6] [µM] | EC50 [7] [µM] | IC50 [8] [µM] | EC50 [9] [µM] |
| --- | --- | --- | --- | --- | --- | --- | --- | --- | --- |
| COc1cc(-c2ccc(C#N)cc2)ccc1C(NC(C)C)c1ccnc(Nc2ccc(C#N)cc2)n1 (configuration not stated) | 0.211 | 20 | 94 |  |  |  |  |  |  |
| O=C1Nc2ccc(Cl)cc2[C@@](C#CC2CC2)(C(F)(F)F)O1 [EFAVIRENZ] |  | > 6.3 |  | 0.008 |  |  |  |  |  |
| CCNC(c1ccnc(Nc2ccc(C#N)cc2)n1)c1ccc(-c2ccc(C#N)cc2)cc1C (configuration not stated) | 0.063 | 12 | 188 |  |  |  |  |  |  |
| CCCNC(c1ccnc(Nc2ccc(C#N)cc2)n1)c1ccc(-c2ccc(C#N)cc2)cc1C (configuration not stated) | 0.146 | > 273 | > 1870 |  |  |  |  |  |  |
| N#Cc1ccc(Nc2nccc(C(NCCCl)c3ccc(-c4ccc(C#N)cc4)cc3Cl)n2)cc1 (configuration not stated) | 0.042 | 243 | 5890 |  |  |  |  |  |  |
| C/N=C(/c1ccnc(Nc2ccc(C#N)cc2)n1)c1ccc(-c2ccc(C#N)cc2)cc1Cl | 0.006 | > 45 | > 7140 | 0.192 | 0.149 | 0.129 | 0.051 | 0.069 | 3.81 |
| Cc1cc(-c2ccc(C#N)cc2)ccc1C(NC(C)C)c1ccnc(Nc2ccc(C#N)cc2)n1 (configuration not stated) | 0.166 | 82 | 495 |  |  |  |  |  |  |
| N#Cc1ccc(Nc2nccc(C(NC3CC3)c3ccc(-c4ccc(C#N)cc4)cc3C(F)(F)F)n2)cc1 (configuration not stated) | 0.294 | 75 | 250 |  |  |  |  |  |  |
| N#Cc1ccc(Nc2nccc(C(NC3CC3)c3ccc(-c4ccc(C#N)cc4)cc3Cl)n2)cc1 (configuration not stated) | 0.147 | > 262 | > 1800 |  |  |  |  |  |  |
| N#Cc1ccc(Nc2nccc(C(NCC(F)(F)F)c3ccc(-c4ccc(C#N)cc4)cc3Cl)n2)cc1 (configuration not stated) | 0.231 | > 241 | > 1070 |  |  |  |  |  |  |
| N#Cc1ccc(Nc2nccc(C(NC3CC3)c3ccc(-c4ccc(C#N)cc4)cc3F)n2)cc1 (configuration not stated) | 0.63 | > 271 | > 431 |  |  |  |  |  |  |
| C/N=C(/c1ccnc(Nc2ccc(C#N)cc2)n1)c1ccc(-c2ccc(C#N)cc2)cc1OC | 0.008 | 16 | 1960 | 0.293 | 0.293 | 0.169 | 0.083 | 0.061 | 4.46 |
| CC(C)NC(c1ccnc(Nc2ccc(C#N)cc2)n1)c1ccc(-c2ccc(C#N)cc2)cc1Cl (configuration not stated) | 0.23 | 30 | 130 |  |  |  |  |  |  |
| N#Cc1ccc(Nc2nccc(C(NCCF)c3ccc(-c4ccc(C#N)cc4)cc3Cl)n2)cc1 (configuration not stated) | 0.077 | > 259 | > 3370 |  |  |  |  |  |  |
| COc1cc(-c2ccc(C#N)cc2)ccc1C(NC1CC1)c1ccnc(Nc2ccc(C#N)cc2)n1 (configuration not stated) | 0.072 | 123 | 1680 |  |  |  |  |  |  |
| CNC(c1ccnc(Nc2ccc(C#N)cc2)n1)c1ccc(-c2ccc(C#N)cc2)cc1C (configuration not stated) | 0.033 | 12 | 367 | 1.09 | 2.44 | 0.743 | 0.279 | 0.153 | 9.2 |
| N#Cc1ccc(Nc2nccc(C(NCCCO)c3ccc(-c4ccc(C#N)cc4)cc3Cl)n2)cc1 (configuration not stated) | 0.067 | 23 | 345 |  |  |  |  |  |  |
| N#Cc1ccc(Nc2nccc(/C(=N/N)c3ccc(-c4ccc(C#N)cc4)cc3OC(F)(F)F)n2)cc1 | 0.04 | 171 | 4310 | 0.26 | 0.18 | 0.182 | 0.34 | 0.072 | 1.48 |
| N#Cc1ccc(Nc2nccc(/C(=N/N)c3ccc(-c4ccc(C#N)cc4)cc3C(F)(F)F)n2)cc1 | 0.031 | 68 | 2170 | 0.134 | 0.058 | 0.106 | 0.068 | 0.058 | 1.14 |
| C/N=C(/c1ccnc(Nc2ccc(C#N)cc2)n1)c1ccc(-c2ccc(C#N)cc2)cc1C(F)(F)F | 0.035 | 119 | 3280 | 0.435 | 0.352 | 0.415 | 0.29 | 0.18 | 3.03 |
| Cc1cc(-c2ccc(C#N)cc2)ccc1/C(=N\N)c1ccnc(Nc2ccc(C#N)cc2)n1 | 0.007 | > 291 | > 45000 | 0.047 | 0.016 | 0.017 | 0.013 | 0.023 | 0.442 |
| N#Cc1ccc(Nc2nccc(C(NCCCCl)c3ccc(-c4ccc(C#N)cc4)cc3Cl)n2)cc1 (configuration not stated) | 0.195 | > 244 | > 1260 |  |  |  |  |  |  |
| Cc1ccnc2c1NC(=O)c1cccnc1N2C1CC1 [NEVIRAPINE] |  |  |  |  | 2.06 |  |  |  | > 15 |

| Compound | EC50 [1] [µM] | CC50 [2] [µM] | selectivity ratio [3] | EC50 [4] [µM] | EC50 [5] [µM] | EC50 [6] [µM] | EC50 [7] [µM] | IC50 [8] [µM] | EC50 [9] [µM] |
| --- | --- | --- | --- | --- | --- | --- | --- | --- | --- |
| Cc1cc(-c2ccc(C#N)cc2)ccc1C(NC1CC1)c1ccnc(Nc2ccc(C#N)cc2)n1 (configuration not stated) | 0.156 | > 274 | > 1760 |  |  |  |  |  |  |
| N#Cc1ccc(Nc2nccc(C(NC3CC3)c3ccc(-c4ccc(C#N)cc4)cc3OC(F)(F)F)n2)cc1 (configuration not stated) | 0.589 | 73 | 125 |  |  |  |  |  |  |
| CCCNC(c1ccnc(Nc2ccc(C#N)cc2)n1)c1ccc(-c2ccc(C#N)cc2)cc1OC(F)(F)F (configuration not stated) | 0.662 | 27 | 40 |  |  |  |  |  |  |
| CCCNC(c1ccnc(Nc2ccc(C#N)cc2)n1)c1ccc(-c2ccc(C#N)cc2)cc1Cl (configuration not stated) | 0.184 | > 261 | > 1420 |  |  |  |  |  |  |
| N#Cc1ccc(Nc2nccc(C(NCCO)c3ccc(-c4ccc(C#N)cc4)cc3Cl)n2)cc1 (configuration not stated) | 0.092 | 22 | 238 |  |  |  |  |  |  |
| CC(C)NC(c1ccnc(Nc2ccc(C#N)cc2)n1)c1ccc(-c2ccc(C#N)cc2)cc1F (configuration not stated) | 0.649 | 45 | 70 |  |  |  |  |  |  |
| C/N=C(/c1ccnc(Nc2ccc(C#N)cc2)n1)c1ccc(-c2ccc(C#N)cc2)cc1C | 0.012 | > 47 | > 3940 | 0.42 | 1.54 | 0.373 | 0.082 | 0.058 | > 46.7 |
| CCNC(c1ccnc(Nc2ccc(C#N)cc2)n1)c1ccc(-c2ccc(C#N)cc2)cc1C(F)(F)F (configuration not stated) | 0.153 | 22 | 146 |  |  |  |  |  |  |
| CCNC(c1ccnc(Nc2ccc(C#N)cc2)n1)c1ccc(-c2ccc(C#N)cc2)cc1OC(F)(F)F (configuration not stated) | 0.505 | 21 | 43 |  |  |  |  |  |  |
| C/N=C(/c1ccnc(Nc2ccc(C#N)cc2)n1)c1ccc(-c2ccc(C#N)cc2)cc1OC(F)(F)F | 0.013 | > 251 | > 19100 | 0.361 | 0.301 | 0.281 | 0.122 | 0.221 | 20.1 |
| N#CCCNC(c1ccnc(Nc2ccc(C#N)cc2)n1)c1ccc(-c2ccc(C#N)cc2)cc1Cl (configuration not stated) | 0.071 | > 255 | > 3600 |  |  |  |  |  |  |
| CCNC(c1ccnc(Nc2ccc(C#N)cc2)n1)c1ccc(-c2ccc(C#N)cc2)cc1Cl (configuration not stated) | 0.099 | 19 | 187 |  |  |  |  |  |  |
| CCNC(c1ccnc(Nc2ccc(C#N)cc2)n1)c1ccc(-c2ccc(C#N)cc2)cc1F (configuration not stated) | 0.357 | 31 | 87 |  |  |  |  |  |  |
| CCCNC(c1ccnc(Nc2ccc(C#N)cc2)n1)c1ccc(-c2ccc(C#N)cc2)cc1F (configuration not stated) | 0.259 | > 270 | > 1060 |  |  |  |  |  |  |
| N#Cc1ccc(Nc2nccc(/C(=N/N)c3ccc(-c4ccc(C#N)cc4)cc3Cl)n2)cc1 | 0.006 | 212 | 33300 | 0.067 | 0.022 | 0.049 | 0.076 | 0.036 | 0.778 |
| CCNC(c1ccnc(Nc2ccc(C#N)cc2)n1)c1ccc(-c2ccc(C#N)cc2)cc1OC (configuration not stated) | 0.326 | 20 | 60 |  |  |  |  |  |  |
| N#Cc1ccc(Nc2nccc(/C(=N/N)c3ccc(-c4ccc(C#N)cc4)cc3F)n2)cc1 | 0.007 | > 46 | > 6210 | 0.21 | 0.069 | 0.125 | 0.194 | 0.02 | > 46.1 |
| N#Cc1ccc(Nc2nccc(/C(=N/N)c3c(F)cc(-c4ccc(C#N)cc4)cc3F)n2)cc1 | 0.009 | 23 | 2480 | 0.064 | 0.016 | 0.044 | 0.038 | 0.031 | > 23.1 |
| CCCNC(c1ccnc(Nc2ccc(C#N)cc2)n1)c1ccc(-c2ccc(C#N)cc2)cc1C(F)(F)F (configuration not stated) | 1.01 | 90 | 87 |  |  |  |  |  |  |
| CC(C)NC(c1ccnc(Nc2ccc(C#N)cc2)n1)c1ccc(-c2ccc(C#N)cc2)cc1C(F)(F)F (configuration not stated) | 1.19 | 29 | 25 |  |  |  |  |  |  |
| N#Cc1ccc(Nc2nccc(C(C#N)c3ccc(-c4ccc(C#N)cc4)cc3F)n2)cc1 (configuration not stated) |  | 36 | 1360 | 0.87 | 1.21 | 0.9 | 0.17 |  | 9.81 |
| CCCNC(c1ccnc(Nc2ccc(C#N)cc2)n1)c1ccc(-c2ccc(C#N)cc2)cc1OC (configuration not stated) | 0.131 | 14 | 110 |  |  |  |  |  |  |
| CC(C)NC(c1ccnc(Nc2ccc(C#N)cc2)n1)c1ccc(-c2ccc(C#N)cc2)cc1OC(F)(F)F (configuration not stated) | 0.927 | 23 | 24 |  |  |  |  |  |  |
